# Source: PubChem (Sanford-Burnham Center for Chemical Genomics)
# Shown are actives, neighbours in structure and some others; about 1.9% of the full set was active somewhere.
# LMPTP inh: LMPTP (human) inhibition | actives 0.22% (n = 360,000) | recombinant LMPTP-A, OMFP fluorogenic substrate, fluorescence intensity | P24666 | inhibition, % at 20 µM | AID 651560;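 active means compounds that cut the enzyme signal by at least half of the control window in the single-dose screen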;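 further: plate controls were DMSO wells with enzyme plus substrate for no effect and substrate without enzyme for full effect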
# Target sequence (P24666 whole entry, looked up): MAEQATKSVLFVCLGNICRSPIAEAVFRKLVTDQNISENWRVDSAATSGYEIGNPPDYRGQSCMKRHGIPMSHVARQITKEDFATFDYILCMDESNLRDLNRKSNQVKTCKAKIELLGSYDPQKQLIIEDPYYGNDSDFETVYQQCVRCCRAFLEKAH
#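 Test system: LMPTP-A phosphatase enzyme; input: 0.625 nM LMPTP-A final; reagent: OMFP substrate, 400 µM final; compound dosing: 20 µM single dose, 3% DMSO; incubation: 50 min dark incubation at room temperature; measured by: endpoint fluorescence intensity from OMFP dephosphorylation; measure: % inhibition relative to no-enzyme and uninhibited control wells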
# DNMT1 block: DNMT1 (human) enzyme inhibition | P26358 | DNMT1 molecular beacon, Hinp1I cleavage, fluorescence | inhibition (reported as % activation of signal), % at 10 µM | actives 0.83% (n = 360,000); in the data active means inhibition above about 50%
# SUMO1-SIM PPI: modulators of human SUMO1-mediated protein-protein interactions; actives 0.33% (n = 360,000); inhibition, % at 20 µM; P63165; SUMO1 binding to a labelled peptide, TR-FRET, 1 h; in the data active means inhibition above about 37%
# Target sequence (P63165 whole entry, looked up): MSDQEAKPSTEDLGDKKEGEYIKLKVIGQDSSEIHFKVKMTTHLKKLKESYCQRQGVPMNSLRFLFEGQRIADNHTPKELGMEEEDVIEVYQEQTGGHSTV
# UBC9 SUMO inh: blocks human SUMOylation mediated by UBC9. P63279. HTRF SUMOylation assay, SAE1/SAE2 + UBC9, in vitro. inhibition, % at 35 µM. actives 0.36% (n = 290,000); in the data active means inhibition above about 50%, passing the limit was not always enough
# Target sequence (P63279 whole entry, looked up): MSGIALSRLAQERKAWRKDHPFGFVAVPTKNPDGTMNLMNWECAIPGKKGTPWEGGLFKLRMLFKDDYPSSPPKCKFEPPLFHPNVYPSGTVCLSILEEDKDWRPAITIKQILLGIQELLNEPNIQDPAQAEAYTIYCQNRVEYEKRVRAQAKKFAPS
# STEP inh: blocks human striatal-enriched tyrosine phosphatase; P54829; recombinant STEP, OMFP fluorogenic substrate, fluorescence; inhibition, % at 20 µM; actives 0.25% (n = 360,000);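 active means inhibition at 20 µM, scaled per plate between control wells, above about 37%, limit read from the data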;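 further: 0% = DMSO with enzyme and substrate and 100% = substrate only without enzyme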
#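 Test system: STEP tyrosine phosphatase / Reagent: OMFP at 25 µM / Doses: 20 µM, 1% DMSO / Read-out: percent inhibition scaled to no-enzyme and uninhibited-enzyme controls, plate-pattern corrected / Detection: FITC-channel fluorescence of OMFP product / Medium: Bis-Tris buffer pH 6.0, 2.5 mM DTT, 0.005% Tween 20 / Schedule: 20 min at room temperature, dark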
# Scp1 inh: inhibitors of human Scp-1 phosphatase; Q9GZU7; inhibition, % at 20 µM; AID 493091; Recombinant Scp1, phosphopeptide, malachite green phosphate absorbance; actives 0.88% (n = 340,000);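 active means inhibition above about 50% at 20 µM, limit read from the data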;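 further: plate controls were DMSO wells with enzyme for no effect and wells lacking enzyme for full effect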
# Target sequence (Q9GZU7 76-261 limits assumed): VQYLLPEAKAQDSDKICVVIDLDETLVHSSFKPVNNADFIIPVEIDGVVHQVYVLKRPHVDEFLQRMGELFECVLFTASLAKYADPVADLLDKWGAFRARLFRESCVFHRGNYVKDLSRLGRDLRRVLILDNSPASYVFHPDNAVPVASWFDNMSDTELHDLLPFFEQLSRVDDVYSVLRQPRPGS
#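 System: truncated SCP-1 phosphatase (76-261aa); medium: Tris acetate buffer pH 5.5 with MgCl2 and Tween-20; incubation: 45 min room-temperature reaction, 5 min colour, 30 min stabiliser; compound: single 20 µM dose, 1% DMSO; reagent: Phosphorylated 17-residue peptide substrate; read-out: % inhibition at 20 µM; technique: colorimetric free-phosphate detection, absorbance 630 nm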
# Scp-1 conf: confirmation of human Scp-1 phosphatase inhibitors; shares compounds with Scp1 inh; recombinant SCP-1 catalytic domain, phosphate release, malachite green absorbance; inhibition, % at 20 µM; actives 61% (n = 2,500); AID 540281;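 further: plate controls were DMSO with enzyme for no effect and buffer wells lacking enzyme for full effect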
# Scp-1 MG ctr: counter-screen for Scp-1 inhibitors: colorimetric interference. shares compounds with Scp1 inh. Colorimetric interference counterscreen, malachite green absorbance 630 nm. apparent inhibition (interference), % at 20 µM. 2,500 tested, under 10 active. AID 540313;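 further: compounds added after enzyme reaction finished so only phosphate colour detection is probed; plate controls were DMSO wells with completed Scp-1 reaction for no effect and substrate wells lacking enzyme for full effect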
# Scp1 DSF: binds human Scp-1, shifting its melting temperature; shares compounds with Scp1 inh; Recombinant SCP1, Sypro Orange thermal shift Tm; thermal shift relative to vanadate control, % at 40 µM; actives 25% (n = 1,500); AID 540329;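 active means substances whose mean melting-temperature shift, as a percentage of the reference inhibitor's shift, reaches about 5.3%, limit read from the data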;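 further: 0% = Tm of DMSO wells and 100% = Tm with sodium orthovanadate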
# Starred values were filed as active, the others as inactive; / = no result shown.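 How the source made its calls, unless noted: active means inhibition of at least 30% at 20 µM; inactive means the rest.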
SMILES,LMPTP inh,DNMT1 block,SUMO1-SIM PPI,UBC9 SUMO inh,STEP inh,Scp1 inh,Scp-1 conf,Scp-1 MG ctr,others
O=C(O)c1ccc(-n2cc(-c3cc4ccccc4oc3=O)[nH]c2=S)cc1,3,-2,-3,28,10,84*,61*,-11,Scp1 DSF=1
CCCN(CCC)CCNC(=O)c1cc2c(=O)n(C)c3ccccc3c2n1C,2,3,5,10,1,90*,-8,-8,
NC(=O)c1ccsc1NC(=O)COC(=O)/C=C/c1ccc([N+](=O)[O-])cc1,64*,11,14,23,7,71*,59*,-6,Scp1 DSF=4
COc1ccc(C(=O)NCc2ccc3c(c2)cc(C)n3C)cc1,15,-9,-20,-14,1,-9,/,/,
COCCN(C(=O)CSc1nnc(-c2ccccc2F)n1N)c1c(N)n(Cc2ccccc2)c(=O)[nH]c1=O,0,2,-1,4,2,7,/,/,
C[N+]1(CCCCSc2ccc(O)cc2)CCCCC1,-1,12,-2,-3,2,98*,83*,-15,Scp1 DSF=-13
CN(C)C(=O)c1ccc(OCC(F)(F)F)nc1,-1,3,-1,-2,-2,79*,-9,-15,
COc1cccc(/C=N/NC(=O)c2cc3c(OC)cccc3[nH]2)c1OC,0,-9,-2,9,1,13,/,/,
O=C(N/N=C/C=C/c1ccco1)C(O)c1ccccc1 (stereo not drawn),-1,39,-2,/,-1,62*,53*,-11,Scp1 DSF=2
Cc1cc(C(=O)OCC(=O)NC2CCCC2)c2ccccc2n1,-1,-1,-11,/,2,5,/,/,
O=C(O)c1sc(C(=O)O)c(-c2ccccc2)c1-c1ccccc1,-3,1,7,/,-4,/,/,/,
Cc1ccc2nc(/C(C#N)=C\c3ccc(N4CCCCC4)c([N+](=O)[O-])c3)[nH]c2c1,2,50,-12,13,10,109*,77*,-3,Scp1 DSF=12*
Cc1noc(C)c1COc1ccc(C(=O)OCC(=O)N2c3ccccc3NC(=O)C2(C)C)cc1,1,23,5,-5,-3,69*,46*,-21,Scp1 DSF=-3
CSc1ccc(/C=N/NC(=O)c2ccc(C)c(C)c2)cc1,13,6,0,-10,5,83*,59*,-11,Scp1 DSF=-21
CN(C(=O)CCN1C(=O)/C(=C/c2ccccc2)SC1=S)C1CCS(=O)(=O)C1 (stereo not drawn),15,1,80*,-85,14,76*,19,0,
Cc1cc(C)c(S(=O)(=O)NCCSCc2ccco2)c(C)c1,3,12,4,/,2,53*,-8,-17,
CCOC(=O)C1CCCN(C(=O)c2ccccc2SCCOC)C1 (stereo not drawn),-2,1,-2,1,0,-4,/,/,
COc1cccc(C(=O)Nc2cccc(-c3ccc4nncn4n3)c2)c1OC,-1,-3,-8,-3,0,-13,/,/,
O=C(C[n+]1ccccc1)Nc1ccc(Cl)c([N+](=O)[O-])c1,-2,1,-26,5,1,-2,/,/,
O=C(CSc1nnc2c(n1)[nH]c1ccc(F)cc12)NC1CC1,0,1,-10,14,0,-1,/,/,
CN1CCN(NC(=O)c2ccc(S(=O)(=O)N3CC4(C)CC3CC(C)(C)C4)cc2)CC1 (stereo not drawn),-4,-1,0,20,0,1,/,/,
COc1ccc(N(CC(=O)NN=C2CCN(C)CC2)S(=O)(=O)c2ccc(NC(C)=O)cc2)cc1,-3,0,3,-7,1,-8,/,/,
C/C(Cn1nc([N+](=O)[O-])cc1C)=N\NC(=O)c1ccc(C(C)(C)C)cc1,-2,-4,-8,0,10,81*,-21,-19,
COc1ccc(N(CC(=O)Nc2ccccc2C(=O)O)S(=O)(=O)c2ccc(C)c([N+](=O)[O-])c2)cc1,0,-4,0,7,2,7,/,/,
CC(C)(C)C(=O)Nc1ccc(C(=O)Nc2cc(NC(=O)c3ccc(NC(=O)C(C)(C)C)cc3)cc(C(=O)O)c2)cc1,-1,3,3,14,2,0,/,/,
SMILES,LMPTP inh,DNMT1 block,SUMO1-SIM PPI,UBC9 SUMO inh,STEP inh,Scp1 inh,Scp-1 conf,Scp-1 MG ctr,others
Cc1ccc(C2(C(F)(F)F)NC(=O)N3CCCN=C3S2)cc1 (stereo not drawn),-1,0,-3,8,0,-5,/,/,
O=C(CN1CCN(c2ccccc2O)CC1)Nc1ccnn1C1CCCC1,2,-1,1,/,0,-1,/,/,
COc1ccc2c(CN(Cc3ccccc3)Cc3ccccc3)cc(=O)oc2c1,5,-1,1,/,4,/,/,/,
CCN(C[C@H]1N[C@@](Cc2ccccc2)(C(=O)OC)[C@H]2C(=O)N(C)C(=O)[C@@H]12)C(=O)COC,1,4,2,/,-4,50*,-2,-3,
O=C1CSC(c2nn(-c3ccccc3)cc2-c2cc3ccccc3oc2=O)N1Cc1ccco1 (stereo not drawn),-1,2,2,24,3,-9,/,/,
CCOc1cc(/C=N/NC(=O)c2ccncc2)cc(Cl)c1OS(C)(=O)=O,-2,0,-1,14,0,-7,/,/,
C#Cc1ccc([C@H]2C=C(C(=O)O)O[C@@H](OCc3ccc(CO)cc3)C2)cc1,0,24,-6,24,5,50*,48*,-16,Scp1 DSF=-2
O=C(CSc1nc2scc(-c3ccco3)c2c(=O)n1-c1ccccc1)N1CCOCC1,1,1,-1,21,4,0,/,/,
Cc1cc(C(=O)Nc2ccc3ccccc3c2)c(C)o1,1,0,-3,11,4,-16,/,/,
CC(NC(=O)/C(C#N)=C/c1ccc(OCC(=O)O)cc1)c1ccccc1 (stereo not drawn),-1,2,-8,-7,3,98*,40*,-2,Scp1 DSF=1
Cc1nc(N2CCOCC2)c2c(C)c(C(=O)Nc3ccccc3Cl)sc2n1,2,1,1,18,1,51*,-13,-11,
C[C@H](CO)N1C[C@H](C)[C@@H](CN(C)C(=O)Nc2ccccc2)Oc2ccc(NC(=O)Nc3ccccc3)cc2C1=O,0,-1,5,/,-1,71*,15,-11,
N#Cc1ccc(OCC(=O)Nc2cccc(S(=O)(=O)NC3=NCCCCC3)c2)cc1,1,7,6,/,0,97*,50*,-14,Scp1 DSF=-5
CCOc1cc(C(c2c(C)[nH][nH]c2=O)c2c(C)[nH][nH]c2=O)ccc1OCc1ccc([N+](=O)[O-])cc1,2,-26,-13,-27,-2,-5,/,/,
